Among the data in ChEMBL document CHEMBL1124753, “Hydroxyethylamine analogues of the p17/p24 substrate cleavage site are tight-binding inhibitors of HIV protease” (J Med Chem, 1990) are Ki values, retold here.

Each structure is given as a SMILES string. *1 amine or outer side, *2 acyl side, *3 side chain or, on linkers, in order; H or OH if unused. Where a SMILES comes first, the peptide text is derived from it. [ ]: non-standard residue; d: D form. The star is where a group is joined. Phe(ψ(S)CH(OH)CH2N)Pro = O=C([C@@H]1CCCN1C[C@H](O)[C@H](Cc1ccccc1)N[*:1])[*:2]; Ahppa(3S,4S) = O=C(C[C@H](O)[C@H](Cc1ccccc1)N[*:1])[*:2]; X1 = CC(C)C[C@H](N[*:1])[C@@H](O)CN1CCC[C@H]1C(=O)[*:2]; X2 = O=C([C@@H]1CCCN1C[C@H](Cc1ccccc1)N[*:1])[*:2]; Sta = CC(C)C[C@H](N)[C@@H](O)CC(=O)O; Boc = CC(C)(C)OC(=O)*

In the first assay the target is T1, Human immunodeficiency virus type 1 protease (Human immunodeficiency virus 1, UniProt Q72874). Briefly: Inhibitory activity against HIV Protease was measured at pH 6.4 and 37 degrees C. In short, it runs like this:
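Recombinant HIV protease expressed in E. coli; substrate Ac-Thr-Ile-Met-Gln-Arg-NH2 varied 0.5–10 mM. Inhibitor added in DMSO (final 1–3%), preincubated with enzyme 10 min before substrate started the reaction. Initial rates by HPLC and fluorometric assays. Ki from fitting initial velocities to the competitive inhibition equation; each is the average of three or more independent determinations.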
Broadly, the Ki is the equilibrium dissociation constant of an inhibitor or competing ligand from its target. A high value points to weaker binding. With `CC[C@H](C)[C@H](NC(=O)[C@@H]1CCCN1C[C@H](O)[C@H](CC(C)C)NC(=O)[C@H](CC(N)=O)NC(=O)[C@H](CC(C)C)NC(C)=O)C(=O)OC`, the Ki was more than 10000 nM. On the same count and under the same terms, as for `CC[C@H](C)[C@H](NC(=O)C[C@H](O)[C@H](Cc1ccccc1)NC(=O)[C@H](CC(N)=O)NC(=O)[C@H](CC(C)C)NC(=O)[C@H](CO)NC(C)=O)C(=O)N[C@H](C(=O)OC)C(C)C` (Ac-SLN[Ahppa(3S,4S)]IV-OMe), the figure is 8000 nM; as for `CC[C@H](C)[C@H](NC(=O)[C@@H]1CCCN1C[C@H](O)[C@H](CC(C)C)NC(=O)[C@H](CC(N)=O)NC(=O)[C@H](CC(C)C)NC(=O)[C@H](CO)NC(C)=O)C(=O)OC` (Ac-SLN[X1]I-OMe), 980 nM; as for `CC[C@H](C)[C@H](NC(=O)[C@@H]1CCCN1C[C@H](O)[C@H](CC(C)C)NC(=O)[C@H](CC(N)=O)NC(=O)[C@H](CC(C)C)NC(=O)[C@H](CO)NC(C)=O)C(=O)N[C@H](C(=O)OC)C(C)C` (Ac-SLN[X1]IV-OMe), 118 nM.

The next assay has as its target T1, Human immunodeficiency virus type 1 protease. Briefly: Inhibition of HIV protease at pH 6.4, 37 degree C.
`CC[C@@H](C)[C@H](NC(=O)[C@@H]1CCCN1C[C@@H](O)[C@H](Cc1ccccc1)NC(=O)[C@H](CC(N)=O)NC(=O)[C@H](CC(C)C)NC(C)=O)C(=O)N[C@H](C(=O)OC)C(C)C` displayed an inhibition constant (Ki) of 21 nM. With `COC(=O)[C@@H](NC(=O)[C@@H](NC(=O)CNC[C@H](O)[C@H](Cc1ccccc1)NC(=O)[C@H](C)NC(=O)[C@H](C)N)C(C)C)C(C)C`, the inhibition constant Ki is 18 nM. `CC[C@H](C)[C@H](NC(=O)[C@H](Cc1ccccc1)NC[C@H](O)[C@H](Cc1ccccc1)NC(=O)OC(C)(C)C)C(=O)N[C@@H](Cc1ccccc1)C(=O)OC`: the Ki was 0.6 nM.

Compound `CC[C@H](C)[C@H](NC(=O)[C@@H]1CCCN1C[C@H](O)[C@H](CC(C)C)NC(=O)[C@H](CC(N)=O)NC(=O)[C@H](CC(C)C)NC(C)=O)C(=O)N[C@H](C(=O)OC)C(C)C` (Ac-LN[X1]IV-OMe) had a Ki of 21 nM.

In the case of `CC[C@H](C)[C@H](NC(=O)[C@@H]1CCCN1C[C@H](O)[C@H](Cc1ccccc1)NC(=O)[C@H](CC(N)=O)NC(=O)[C@H](CC(C)C)NC(=O)[C@H](CO)NC(C)=O)C(=O)OC` (Ac-SLN[Phe(ψ(S)CH(OH)CH2N)Pro]I-OMe), the affinity corresponds to a Ki of 420 nM.

Consider `CC[C@H](C)[C@H](NC(=O)[C@@H]1CCCN1C[C@H](O)[C@H](Cc1ccccc1)NC(=O)[C@H](CC(N)=O)NC(=O)[C@H](CC(C)C)NC(=O)[C@H](CO)NC(C)=O)C(=O)N[C@H](C(=O)OC)C(C)C` (Ac-SLN[Phe(ψ(S)CH(OH)CH2N)Pro]IV-OMe), for which the Ki is 0.66 nM.

As to `CC[C@H](C)[C@H](NC(=O)C[C@H](O)[C@H](CC(C)C)NC(=O)[C@H](CC(N)=O)NC(=O)[C@H](CC(C)C)NC(=O)[C@H](CO)NC(C)=O)C(=O)N[C@H](C(=O)OC)C(C)C` (Ac-SLN[Sta]IV-OMe), the Ki worked out at 1060 nM. As for `COC(=O)[C@@H](NC(=O)[C@@H](NC(=O)C[C@H](O)[C@H](Cc1ccccc1)NC(=O)[C@H](CC(N)=O)NC(=O)[C@H](CCC(N)=O)NC(=O)[C@H](CO)NC(C)=O)C(C)C)C(C)C` (Ac-SQN[Ahppa(3S,4S)]VV-OMe), the inhibitory constant (Ki) stood at 39000 nM. The same measure, in the same setting: as for `CC(=O)N[C@@H](CO)C(=O)N[C@@H](CCC(N)=O)C(=O)N[C@@H](CC(N)=O)C(=O)N[C@@H](Cc1ccccc1)CN1CCC[C@H]1C(=O)N[C@H](C(=O)N[C@H](C(N)=O)C(C)C)C(C)C` (Ac-SQN[X2]VV-NH2), the figure is 13000 nM; as for `CC[C@H](C)[C@H](NC(=O)C[C@H](O)[C@H](Cc1ccccc1)NC(=O)[C@H](CC(N)=O)NC(=O)[C@H](CC(C)C)NC(=O)[C@H](CO)NC(=O)OC(C)(C)C)C(=O)N[C@H](C(=O)OC)C(C)C` (Boc-SLN[Ahppa(3S,4S)]IV-OMe), 2640 nM.
